KCNK9 block = KCNK9 potassium channel inhibitors, primary screen, HEK293 cells, thallium flux | B-score at 10 µM | FluxOR thallium flux fluorescence; stronger effect = lower value | 310,000 tested, 1.2% active | AID 488922, 2010 | Potassium channel subfamily K member 9 (Homo sapiens), Q9NPC2;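 active = ratio B-score over 3 SD below the library mean, with starting fluorescence within 5 SD of its mean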;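 note: negative B-score means less thallium flux so channel inhibition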
KCNQ1 inh = inhibitors of human KCNQ1 channel, primary screen, cell-based, thallium flux, high-throughput | 310,000 tested, 1.3% active | B-score at 10 µM | CHO-K1 KCNQ1, FluxOR thallium flux fluorescence; stronger effect = higher value;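 active = compounds whose thallium flux B-score, printed positive for inhibition, exceeds three library SD while starting fluorescence stays within three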;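 note: channel opened by potassium depolarization with thallium stimulus after 20 min compound exposure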
Cl transport mod = KCC2 cotransporter modulators, thallium flux, primary screen, cell-based, HEK293 KCC2, FluoZin-2 fluorescence, MLSMR; Solute carrier family 12 member 5 (Homo sapiens), Q9H2X9; KCC2 cells, thallium flux FluoZin-2 fluorescence; B-score of Tl+ flux slope (higher = more flux/activation; lower = inhibition) at 10 µM; 190,000 tested, 2.2% active; AID 1456, 2008;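 active = thallium flux slope and its plate-corrected score both differing from the plate sample mean at a set confidence after two filtering rounds, in either direction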;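 note: slope of fluorescence scaled to starting intensity during 10 to 20 s after thallium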
KCNQ1 pot = potentiators or activators of KCNQ1 channel, primary screen, cell-based, thallium flux, high-throughput | CHO-K1 KCNQ1, thallium flux FluxOR fluorescence; stronger effect = higher value | B-score at 10 µM | 310,000 tested, 0.35% active;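 active = fluorescence ratio B-score, a plate-corrected score, at least three library SD, with initial intensity B-score within 5 SD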
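Schedule – 37 °C overnight plating, 90-min dark dye load, 20-min compound pretreatment · System – stable KCNQ1 CHO-K1 line · Probe or stimulus – thallium- and potassium-containing depolarizing buffer · Measured by – kinetic FluxOR fluorescence, 10 s baseline plus 110 s post-stimulus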
hERG rescue = hERG rescue from dofetilide block, primary screen, cell-based, CHO-hERG, FluxOR thallium flux, dofetilide IC70 | AID 1511, 2009 | 310,000 tested, 0.51% active | activation (rescue from dofetilide block), less the hit threshold, % at 10 µM | dofetilide IC70 present | Voltage-gated inwardly rectifying potassium channel KCNH2 (Homo sapiens), Q12809;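 active = activation above the mean of controls blocked by dofetilide plus 5 SD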;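 note: thallium influx through hERG after potassium depolarization seen as dye fluorescence rise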
KCNK3 inh = human KCNK3 channel inhibitors, primary screen, CHO cells, FluxOR thallium flux, B-score; B-score at 10 µM; FluxOR fluorescence; stronger effect = lower value; 340,000 tested, 0.84% active; AID 602410, 2012;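 active = B-score under library mean minus 4 SD, starting fluorescence ratio at most library mean plus 5 SD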;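 note: more negative B-score means stronger inhibition of thallium flux through KCNK3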
KCNQ1 inh valid = KCNQ1 potassium channel inhibitors, confirmation, cell-based, Tl flux, duplicate; shares compounds with KCNQ1 inh; KCNQ1 cell line, FluxOR thallium flux fluorescence; inhibition, % at 10 µM; 1,600 tested, 93% active; AID 588353, 2011;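 active = primary screen active, with duplicate mean exceeding buffer control mean plus 3 SD of buffer wells, cut at about 28% in these data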;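 note: 0% = buffer control ratio and 100% = XE991 inhibitor control ratio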
CHO Tl flux = thallium flux effects in parental CHO cells, counter-screen for KCNQ1 inhibitor project, cell-based, Tl flux; parental CHO-K1, FluxOR thallium flux fluorescence ratio; stronger effect = lower value; zero means no signal rise above baseline; 1,600 tested, 21% active; fluorescence ratio (Tl flux) at 10 µM; shares compounds with KCNQ1 inh; AID 588366, 2011;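 active = mean of duplicate thallium-flux fluorescence ratios in parental host cells more than 5 SD below the buffer control mean, cut at about 0.38 in these data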;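 note: ratio is peak minus minimum fluorescence divided by baseline fluorescence; actives read low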
KCNQ1 ephys val = KCNQ1 channel inhibitors, confirmation, orthogonal assay, cell-based, automated electrophysiology. calls only at 10 µM. 490 tested, 20% active. AID 624120, 2012. KCNQ1-CHO cells, automated patch clamp current. shares compounds with KCNQ1 inh;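 active = KCNQ1 current drop exceeding 3 SD of negative control wells, seen in both duplicate runs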;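 note: steady state current during a 2 s step from -80 to +40 mV; negative values mean current inhibition and positive values mean potentiation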
KCNQ2 inh = KCNQ2 channel inhibition, selectivity assay for KCNQ1 inhibitor project, cell-based; shares compounds with KCNQ1 inh; KCNQ2 cells, FluxOR thallium flux fluorescence; inhibition, % at 10 µM; 1,600 tested, 71% active; AID 651746, 2012;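 active = mean percent inhibition of the KCNQ2 thallium signal more than 5 SD above the buffer-only control wells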;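 note: KCNQ2 expressed in CHO cells; 0% = buffer control wells and 100% = XE-991 inhibitor control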
KCNQ1-KCNE1 inh = KCNQ1/KCNE1 channel inhibition, selectivity assay for KCNQ1 inhibitor project, CHO-K1 cells, thallium flux, FluxOR. shares compounds with KCNQ1 inh. FluxOR thallium flux fluorescence. inhibition, % at 10 µM. 1,600 tested, 77% active. AID 652147, 2013;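 active = mean percent inhibition of duplicate wells above the buffer-only control mean plus 3 SD of those controls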;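 note: 0% = buffer only wells and 100% = XE-991 inhibitor control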
Target sequence (P51787 whole entry, looked up): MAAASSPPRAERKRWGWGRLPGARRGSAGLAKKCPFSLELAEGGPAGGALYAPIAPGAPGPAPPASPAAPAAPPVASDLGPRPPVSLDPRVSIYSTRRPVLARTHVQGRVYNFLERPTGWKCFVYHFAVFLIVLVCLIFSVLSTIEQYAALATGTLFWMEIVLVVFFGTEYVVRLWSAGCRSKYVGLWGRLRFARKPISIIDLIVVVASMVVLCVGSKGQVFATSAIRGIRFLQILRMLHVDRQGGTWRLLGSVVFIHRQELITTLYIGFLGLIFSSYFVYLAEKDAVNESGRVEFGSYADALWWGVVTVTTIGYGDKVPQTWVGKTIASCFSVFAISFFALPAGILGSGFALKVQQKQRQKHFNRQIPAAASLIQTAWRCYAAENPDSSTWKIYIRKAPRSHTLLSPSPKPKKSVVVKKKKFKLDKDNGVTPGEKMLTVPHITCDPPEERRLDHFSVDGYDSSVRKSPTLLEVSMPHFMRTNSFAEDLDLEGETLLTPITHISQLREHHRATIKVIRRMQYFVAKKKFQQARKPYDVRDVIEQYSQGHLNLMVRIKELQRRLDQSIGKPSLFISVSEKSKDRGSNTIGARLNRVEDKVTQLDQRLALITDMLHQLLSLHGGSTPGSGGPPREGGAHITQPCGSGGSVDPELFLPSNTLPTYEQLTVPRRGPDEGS
* marks the source's active call; other numbers are inactive results; i = inactive; . = no result shown; + = active, no number. Shown are actives, neighbours in structure and some others; about 4.1% of the full set was active somewhere.

SMILES | KCNK9 block | KCNQ1 inh | Cl transport mod | KCNQ1 pot | hERG rescue | KCNK3 inh | KCNQ1 inh valid | CHO Tl flux | KCNQ1 ephys val | KCNQ2 inh | KCNQ1-KCNE1 inh
Cc1cc(OCC(=O)NC(C)(C)C)ccc1Cl | i | i | 0.23 | i | -4 | i | . | . | . | . | .
Cc1ccccc1NC(NC(=O)c1cccs1)C(Cl)(Cl)Cl (stereo not given) | i | 13* | 1.9 | i | -10 | i | 120* | 0.43 | i | i | 114%*
CN(C)c1ccc(C=c2c3cc([N+](=O)[O-])ccc3n3c2cc(-c2ccccc2)[n+]3C)cc1 | . | . | . | . | . | i | . | . | . | . | .
COc1ccc2oc(C(=O)Nc3cccc(S(=O)(=O)N4CCOCC4)c3)c(C)c2c1 | . | . | . | . | . | i | . | . | . | . | .
CC(=O)Nc1cccc(NC(=O)c2cccc(OCc3ccccc3)c2)c1 | i | i | . | i | -9 | i | . | . | . | . | .
COC(=O)c1cc2c(=O)c3ccccc3oc2nc1/C=C/N(C)C | -7.8* | 10* | . | i | -12 | i | 96* | 0.37* | . | i | 128%*
CC(C)C(=O)NC(=S)Nc1ccc(S(=O)(=O)N(C)Cc2ccccc2)cc1 | i | 11* | -1.6 | i | -9 | i | 117* | 0.42 | i | 104%* | 196%*
CCCCCCCCCn1ccc(=N)cc1 | i | 7* | 0.95 | i | -18 | i | 70* | 0.49 | . | 71%* | i
COc1ccccc1N(C)S(=O)(=O)c1ccc(C(=O)Nc2cccc(S(=O)(=O)N3CCOCC3)c2)cc1 | . | . | . | . | . | i | . | . | . | . | .
Cc1ccc(C)c(CN2CCC(CNC(=O)Nc3ccc(F)c(Cl)c3)CC2)c1 | i | 7* | . | i | -17 | i | 58* | 0.43 | . | i | 42%*
CC1(C)CC(=O)C2=C(C1)Nc1ccccc1NC2 | i | 7* | -0.19 | i | -3 | i | 0 | 0.5 | . | i | i
CC(=O)Nc1ccc(NC(=O)CSc2ccc(-c3ccco3)nn2)cc1 | i | i | -1.6 | i | -8 | i | . | . | . | . | .
Cc1cc(C)c(-c2cc(NC(=O)COC(=O)c3ccc(NC(=O)CC#N)cc3)n(-c3ccccc3)n2)cc1C | i | 6* | . | i | -9 | i | 156* | 0.47 | i | 64%* | 137%*
COc1ccc(S(=O)(=O)C(C#N)c2nc3ccccc3nc2N2CCCC(C)C2)cc1 (stereo not given) | i | 9* | -1.4 | i | -13 | i | 124* | 0.44 | i | 106%* | 126%*
Nc1ncnc2c1ncn2[C@@H]1O[C@H](CNCc2ccc(-c3cc(C(F)(F)F)ccc3Cl)o2)[C@@H](O)[C@H]1O | . | . | . | . | . | i | . | . | . | . | .
CCSc1nnc(NC(=O)NC(CC)(C(F)(F)F)C(F)(F)F)s1 | i | 7* | . | i | -13 | i | 57* | 0.5 | . | i | 91%*
COc1ccccc1Oc1ccc(Oc2ccccc2OC)cc1 | i | 7* | 0.48 | i | -8 | i | 126* | 0.36* | . | 125%* | 108%*
CC(C)(C)c1ccc(OCCC(=O)Nc2cccc(S(=O)(=O)N3CCCC3)c2)cc1 | i | 8* | . | i | -12 | i | 34* | 0.49 | . | 84%* | 66%*
Cn1ncc(Br)c1NC(=O)Nc1ccc(OC(F)(F)F)cc1 | i | 8* | 0.019 | i | -12 | i | 79* | 0.49 | . | 132%* | i
CC(c1ccon1)N(C)Cc1cn(Cc2ccccc2)nc1-c1ccc2c(c1)OCO2 (stereo not given) | i | 6* | . | i | -14 | i | 104* | 0.43 | i | 96%* | 57%*
Cc1cc(NC(=O)NC(=O)c2ccccc2NC(=O)C(C)N)ccc1Oc1ncc(Br)cn1 (stereo not given) | . | . | . | . | . | i | . | . | . | . | .
CC(C)N(C(=O)[C@H]1C[C@H](CC(=O)NCCCn2ccnc2)C(=O)N2CCc3c([nH]c4ccc(Cl)cc34)[C@]12C)C(C)C | . | . | . | . | . | i | . | . | . | . | .
CCn1nc(NC(=O)c2ccccc2)c2cc3cccc(C)c3nc21 | i | 6* | 0.18 | i | -13 | i | 152* | 0.47 | i | i | 142%*
NCCC(=O)N1c2ccccc2Sc2ccc(Cl)cc21 | i | 7* | . | i | -8 | i | 72* | 0.47 | . | i | 62%*
Cc1cccc(C)c1NC(=S)NCCSc1ccc(Cl)cc1 | i | 6* | -0.59 | i | -15 | i | 90* | 0.43 | i | 110%* | 96%*
COc1ccc(C(C)(C)C)cc1NC(=O)C1CC(=O)N(C2CCCC2)C1 (stereo not given) | . | . | . | . | . | i | . | . | . | . | .
O=C(NCCC(=O)N1CCN(c2ccccn2)CC1)c1ccc(Cl)cc1 | . | . | . | . | . | i | . | . | . | . | .
COc1ccc(C(=O)NCc2ccco2)cc1S(=O)(=O)NC1CC1 | . | . | . | . | . | i | . | . | . | . | .
CCN(CC)c1ccc(NC(=O)c2ccccn2)cc1S(=O)(=O)Nc1ccccc1OC | . | . | . | . | . | i | . | . | . | . | .
COC(=O)c1c(C)oc2ccc(N(C(=O)c3ccncc3)S(=O)(=O)c3ccc4ccccc4c3)cc12 | i | 8* | 0.11 | i | -10 | i | 136* | 0.4 | . | 110%* | 140%*
